Data reported in PMC5891194 (Cancer Science, 2018).
Each block holds one compound with its values, some of them ahead of it.

What was measured:
[1] = biological target: T1, VEGFR2 (Homo sapiens, UniProt P35968); test: Tyrosine kinase ELISA, VEGFR2; type: biochemical
[2] = biological target: T2, c‐Kit (Homo sapiens, UniProt P10721); test: Tyrosine kinase ELISA, c‐Kit; type: biochemical
[3] = biological target: VEGFR1 (Homo sapiens, UniProt P17948); test: Tyrosine kinase ELISA, VEGFR1; type: biochemical
[4] = biological target: VEGFR3 (Homo sapiens, UniProt P35916); test: Tyrosine kinase ELISA, VEGFR3; type: biochemical
[5] = biological target: c‐Met (Homo sapiens, UniProt P08581); test: Tyrosine kinase ELISA, c‐Met; type: biochemical
Sequence of c‐Met (P08581 25-1390): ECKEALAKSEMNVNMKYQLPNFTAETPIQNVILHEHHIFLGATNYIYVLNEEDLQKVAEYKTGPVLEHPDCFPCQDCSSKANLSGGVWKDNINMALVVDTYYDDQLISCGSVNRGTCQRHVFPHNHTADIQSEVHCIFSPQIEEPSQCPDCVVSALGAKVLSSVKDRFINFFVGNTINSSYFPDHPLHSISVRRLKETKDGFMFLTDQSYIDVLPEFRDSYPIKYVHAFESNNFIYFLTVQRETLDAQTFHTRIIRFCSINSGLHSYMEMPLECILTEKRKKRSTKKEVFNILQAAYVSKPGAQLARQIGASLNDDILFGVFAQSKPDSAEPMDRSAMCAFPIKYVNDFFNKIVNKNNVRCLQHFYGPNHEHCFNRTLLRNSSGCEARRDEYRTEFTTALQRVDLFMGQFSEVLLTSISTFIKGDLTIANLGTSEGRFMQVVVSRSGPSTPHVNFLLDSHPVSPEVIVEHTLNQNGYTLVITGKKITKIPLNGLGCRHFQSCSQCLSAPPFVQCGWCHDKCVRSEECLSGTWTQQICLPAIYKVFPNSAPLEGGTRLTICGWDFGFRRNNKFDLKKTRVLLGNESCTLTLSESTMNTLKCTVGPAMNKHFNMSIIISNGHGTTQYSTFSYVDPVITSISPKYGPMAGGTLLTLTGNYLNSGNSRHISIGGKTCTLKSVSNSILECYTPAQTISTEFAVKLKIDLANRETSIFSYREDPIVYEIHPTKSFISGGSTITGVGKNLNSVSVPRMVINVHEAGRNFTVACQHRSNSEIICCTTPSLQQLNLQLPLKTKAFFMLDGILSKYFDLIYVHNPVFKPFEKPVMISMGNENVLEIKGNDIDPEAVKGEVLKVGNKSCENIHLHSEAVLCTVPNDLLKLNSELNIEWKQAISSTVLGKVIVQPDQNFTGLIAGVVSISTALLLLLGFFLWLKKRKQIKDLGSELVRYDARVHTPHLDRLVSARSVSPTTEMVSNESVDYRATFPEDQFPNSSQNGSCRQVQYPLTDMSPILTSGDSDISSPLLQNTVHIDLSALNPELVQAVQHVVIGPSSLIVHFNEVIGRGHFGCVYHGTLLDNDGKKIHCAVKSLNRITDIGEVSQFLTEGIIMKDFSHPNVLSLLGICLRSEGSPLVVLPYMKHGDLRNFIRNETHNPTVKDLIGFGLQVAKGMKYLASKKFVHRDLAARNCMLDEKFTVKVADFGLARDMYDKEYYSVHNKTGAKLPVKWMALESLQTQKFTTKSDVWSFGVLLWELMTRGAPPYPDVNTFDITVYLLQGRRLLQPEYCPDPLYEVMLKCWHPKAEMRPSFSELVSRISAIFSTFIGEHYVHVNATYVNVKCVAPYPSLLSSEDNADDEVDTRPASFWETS

[6] = biological target: c‐Src (Homo sapiens, UniProt P12931); test: biochemical; type: biochemical
Sequence of c‐Src (P12931 whole entry): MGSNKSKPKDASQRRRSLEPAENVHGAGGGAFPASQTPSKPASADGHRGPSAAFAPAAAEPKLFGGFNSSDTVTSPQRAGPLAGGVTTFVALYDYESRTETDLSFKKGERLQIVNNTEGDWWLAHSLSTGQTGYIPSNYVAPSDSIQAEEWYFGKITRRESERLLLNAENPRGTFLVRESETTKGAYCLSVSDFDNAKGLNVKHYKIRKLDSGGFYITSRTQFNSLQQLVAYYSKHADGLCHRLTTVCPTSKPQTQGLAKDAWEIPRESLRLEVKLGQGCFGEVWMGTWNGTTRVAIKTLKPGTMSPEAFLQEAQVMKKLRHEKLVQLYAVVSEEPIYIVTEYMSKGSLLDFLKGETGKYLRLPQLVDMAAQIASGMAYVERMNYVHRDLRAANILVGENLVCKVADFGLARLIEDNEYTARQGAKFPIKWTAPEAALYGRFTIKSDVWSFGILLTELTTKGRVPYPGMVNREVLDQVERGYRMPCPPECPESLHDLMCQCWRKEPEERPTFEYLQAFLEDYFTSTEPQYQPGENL

[7] = biological target: T3, HER2 (Homo sapiens, UniProt P04626); test: Tyrosine kinase ELISA, HER2; type: biochemical
T3 sequence (P04626 23-1255): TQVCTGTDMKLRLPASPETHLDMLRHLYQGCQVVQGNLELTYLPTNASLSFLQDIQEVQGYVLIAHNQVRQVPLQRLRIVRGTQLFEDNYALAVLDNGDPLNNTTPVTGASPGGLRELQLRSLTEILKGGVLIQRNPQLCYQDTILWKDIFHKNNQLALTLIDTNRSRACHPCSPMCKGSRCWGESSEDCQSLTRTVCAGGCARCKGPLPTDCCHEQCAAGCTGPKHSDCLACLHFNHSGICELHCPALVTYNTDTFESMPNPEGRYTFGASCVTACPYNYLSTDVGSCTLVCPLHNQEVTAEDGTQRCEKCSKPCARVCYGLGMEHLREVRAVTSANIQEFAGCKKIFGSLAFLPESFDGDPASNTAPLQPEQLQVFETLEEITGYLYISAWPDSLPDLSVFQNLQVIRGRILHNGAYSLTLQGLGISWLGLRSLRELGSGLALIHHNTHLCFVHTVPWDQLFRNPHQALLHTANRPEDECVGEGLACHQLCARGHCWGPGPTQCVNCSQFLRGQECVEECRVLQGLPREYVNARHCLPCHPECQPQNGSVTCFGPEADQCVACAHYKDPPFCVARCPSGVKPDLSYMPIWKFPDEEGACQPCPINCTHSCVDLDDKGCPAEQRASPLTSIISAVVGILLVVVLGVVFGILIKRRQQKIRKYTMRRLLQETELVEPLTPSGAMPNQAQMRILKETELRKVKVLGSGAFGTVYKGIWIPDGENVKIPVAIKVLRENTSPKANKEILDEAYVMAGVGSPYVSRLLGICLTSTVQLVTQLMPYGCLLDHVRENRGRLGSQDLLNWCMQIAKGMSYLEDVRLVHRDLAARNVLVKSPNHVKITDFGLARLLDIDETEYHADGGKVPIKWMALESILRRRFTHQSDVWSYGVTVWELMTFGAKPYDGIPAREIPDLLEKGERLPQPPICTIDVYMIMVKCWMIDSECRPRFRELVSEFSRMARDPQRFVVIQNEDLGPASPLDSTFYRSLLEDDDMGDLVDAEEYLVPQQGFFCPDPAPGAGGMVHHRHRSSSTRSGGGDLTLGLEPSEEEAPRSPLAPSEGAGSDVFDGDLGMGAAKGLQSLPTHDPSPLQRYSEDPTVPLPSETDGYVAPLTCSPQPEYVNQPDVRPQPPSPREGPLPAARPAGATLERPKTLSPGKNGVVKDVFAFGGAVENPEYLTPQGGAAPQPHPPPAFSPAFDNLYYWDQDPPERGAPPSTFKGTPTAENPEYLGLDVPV

[8] = biological target: EGFR (Homo sapiens, UniProt P00533); test: biochemical; type: biochemical
[9] = biological target: T1, VEGFR2; test: VEGF‐stimulated VEGFR2 phosphorylation in HUVEC; type: cell-based
[10] = biological target: T2, c‐Kit; test: SCF‐1‐stimulated c‐Kit phosphorylation in Mo7e cells; type: cell-based; details: SCF‐1 2.5 ng/mL
[11] = biological target: PDGFRβ (Homo sapiens, UniProt P09619); test: PDGF‐BB‐stimulated PDGFRβ phosphorylation in U‐87MG cells; type: cell-based; details: PDGF‐BB 10 ng/mL
[12] = biological target: T3, HER2; test: Constitutive HER2 signaling in BT‐474 cells; type: cell-based; details: even at 1000 nmol/L
[13] = system: HUVEC; test: cells; type: cell-based; details: Homo sapiens, 72 h, read-out: IC50 VEGF‐stimulated HUVEC proliferation
[14] = system: HUVEC; test: FBS‐stimulated HUVEC proliferation; type: cell-based; details: Homo sapiens, 72 h, read-out: IC50 FBS‐stimulated HUVEC proliferation
Outline: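 HUVEC were isolated from umbilical cord veins and maintained in M199 with 20% FBS plus endothelial cell growth supplement. Cells were exposed to serial drug dilutions with 20% FBS for 72 h. Viability was measured by sulforhodamine B, and IC50 was obtained by curve fitting. Values are mean ± SD of 3 independent experiments.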

[15] = system: panel of tumor cells; test: FBS‐stimulated tumor cell proliferation; type: cell-based, human
Outline: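 Tumor lines were grown in 10% FBS and treated with serial drug dilutions for 72 h, with sulforhodamine B readout. IC50 was obtained by curve fitting (mean ± SD, 3 independent experiments).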

[16] = system: HUVEC; test: cells; type: cell-based; details: Homo sapiens, 8 h, read-out: IC50 HUVEC migration in response to VEGF
[17] = system: HUVEC; test: HUVEC tube‐formation assay on Matrigel; type: cell-based, human; details: 100 nmol/L, 20% FBS, 6 h
Outline: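 Matrigel was set at 37°C for 30 min. HUVEC (1 × 10^5/mL) in M199 with 20% FBS and drug were then plated onto it. After 6 h, capillary tube formation was imaged at high magnification.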

[18] = system: rat aortic rings; test: Rat aortic ring assay; type: cell-based; details: 100 nmol/L, VEGF 50 ng/mL, 7 days
Outline: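 Thoracic aortas from 6-week-old male Sprague-Dawley rats were cut into 1-mm rings, embedded in Matrigel and held 1 h at 37°C. M199 containing VEGF-A (50 ng/mL) plus drug was added. After 7 days, sprouting microvessels were counted in 5 random fields.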

[19] = system: SW620 tumor xenografts; test: SW620 tumor xenograft in nude mice; type: in vivo
Outline: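 Female Balb/cA-nude mice, 5–6 weeks old, received cells subcutaneously in the left axilla and were randomized at 100–200 mm3 tumor volume. Dosing was oral, daily for 18 d (vehicle n = 12, treated n = 6). Tumor volume, calculated as (length × width²)/2, and bodyweight were measured twice weekly. TGI was calculated from treatment start against vehicle. Data are mean ± SEM; Student's t test.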

[20] = system: CD31‐positive microvessels in SW620 tumor xenografts; test: CD31 immunohistochemistry, microvessel density in SW620 xenograft tumors; type: in vivo, nude mice
Outline: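 Nude mice (female Balb/cA-nude) bearing subcutaneous SW620 xenografts were dosed orally once daily for 14 days. Tumors were formalin-fixed and paraffin-embedded, and sections were stained for the endothelial marker CD31 with a rabbit anti-mouse antibody and an S-P immunodetection kit. Vessel density was derived from CD31 staining.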

[21] = once‐daily dose of 12 mg; cited from earlier work

T1 sequence (P35968 20-1356): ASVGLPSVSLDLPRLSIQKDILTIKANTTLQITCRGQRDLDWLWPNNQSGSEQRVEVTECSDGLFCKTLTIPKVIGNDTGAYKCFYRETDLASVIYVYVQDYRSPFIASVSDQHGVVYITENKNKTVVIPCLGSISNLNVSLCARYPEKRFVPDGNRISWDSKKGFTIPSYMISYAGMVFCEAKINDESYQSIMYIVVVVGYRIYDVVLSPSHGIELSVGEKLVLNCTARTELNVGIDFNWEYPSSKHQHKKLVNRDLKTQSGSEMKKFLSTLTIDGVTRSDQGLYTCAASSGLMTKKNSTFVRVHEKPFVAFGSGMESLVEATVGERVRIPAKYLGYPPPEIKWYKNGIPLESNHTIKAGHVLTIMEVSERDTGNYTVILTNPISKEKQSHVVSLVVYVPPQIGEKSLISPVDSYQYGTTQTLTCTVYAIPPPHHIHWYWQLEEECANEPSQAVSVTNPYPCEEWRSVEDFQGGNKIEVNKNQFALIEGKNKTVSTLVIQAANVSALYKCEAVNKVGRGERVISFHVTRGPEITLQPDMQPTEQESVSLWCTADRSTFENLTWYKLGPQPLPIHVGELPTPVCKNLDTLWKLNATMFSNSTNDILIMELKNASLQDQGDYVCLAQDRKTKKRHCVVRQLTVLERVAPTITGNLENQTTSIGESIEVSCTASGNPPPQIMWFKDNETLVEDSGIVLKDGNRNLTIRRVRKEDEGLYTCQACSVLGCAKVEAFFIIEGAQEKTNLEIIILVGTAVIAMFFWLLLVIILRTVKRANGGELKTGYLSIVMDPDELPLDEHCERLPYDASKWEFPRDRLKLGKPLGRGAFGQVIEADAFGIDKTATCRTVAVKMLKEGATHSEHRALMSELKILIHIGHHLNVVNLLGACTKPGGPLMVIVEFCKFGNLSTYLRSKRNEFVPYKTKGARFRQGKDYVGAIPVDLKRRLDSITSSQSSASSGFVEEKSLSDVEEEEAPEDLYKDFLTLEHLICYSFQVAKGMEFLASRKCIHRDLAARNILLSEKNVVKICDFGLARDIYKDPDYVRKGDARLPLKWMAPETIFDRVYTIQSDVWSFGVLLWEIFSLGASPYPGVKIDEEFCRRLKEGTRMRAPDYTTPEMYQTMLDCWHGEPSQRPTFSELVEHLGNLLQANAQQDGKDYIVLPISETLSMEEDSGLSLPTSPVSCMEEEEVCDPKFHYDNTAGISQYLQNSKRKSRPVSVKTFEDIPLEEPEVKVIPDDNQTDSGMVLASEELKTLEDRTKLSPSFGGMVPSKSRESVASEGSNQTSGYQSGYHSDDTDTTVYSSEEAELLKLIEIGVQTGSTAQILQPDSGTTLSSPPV

potency relative to sunitinib for inhibition of VEGF2/3 [1]: 20 fold
IC50 ([1]; IC50 VEGFR2 kinase, ELISA, recombinant tyrosine kinase, mean ± SD (n = 3)): < 1 nM
IC50 [2]: 14.8 ± 2.5 nM
IC50 [3]: 26.9 ± 7.7 nM
IC50 [4]: 0.7 ± 0.1 nM
IC50 [5]: > 2000 nM
effect on c‐Met kinase activity ([5]; at 2000 nmol/L): little effect
IC50 [6]: > 2000 nM
effect on c‐Src kinase activity ([6]; at 2000 nmol/L): little effect
IC50 [7]: > 2000 nM
effect on HER2 kinase activity ([7]; at 2000 nmol/L): little effect
IC50 [8]: > 2000 nM
effect on EGFR kinase activity ([8]; at 2000 nmol/L): little effect
VEGF‐stimulated ERK1/2 phosphorylation [9]: inhibited
effect on VEGF‐stimulated VEGFR2 phosphorylation ([9]; 0.1 nmol/L): clear inhibitory effect
IC50, VEGF‐stimulated intracellular phosphorylation of VEGFR2 ([9]; […] treatment, VEGF 20 ng/mL 10 min): subnanomolar
SCF‐1‐stimulated phosphorylation of c‐Kit, AKT and ERK [10]: inhibited
PDGF‐BB‐stimulated phosphorylation of PDGFRβ, AKT and ERK [11]: inhibited
IC50 ([15]; Homo sapiens, 72 h, read-out: IC50 FBS‐stimulated tumor cell proliferation): 3000 to 12500 nM
tumor cell IC50 relative to IC50 for VEGF‐stimulated HUVEC proliferation ([15]; greater than HUVEC value): more than 10 000 fold
effect on bodyweight in mice ([19]; SW620 xenograft, all groups, during the course of the experiment): little effect on bodyweight
SMILES: COc1cc2c(Oc3ccc4[nH]c(C)cc4c3F)ccnc2cc1OCC1(N)CC1.Cl.Cl [Anlotinib, 1‐[[[4‐(4‐fluoro‐2‐methyl‐1H‐indol‐5‐yloxy)‐6‐methoxyquinolin‐7‐Yl]oxy]methyl]cyclopropanamine dihydrochloride]
constitutive HER2 signaling [12]: nor the constitutive HER2 signaling in BT‐474 cells was affected
IC50 [13]: 0.2 nM
IC50 [14]: 2000 nM
IC50 [16]: 0.1 nM
HUVEC tube formation [17]: few enclosed tubes were detected
budding of the aortic ring [18]: near complete inhibition
%TGI ([19]; SW620 (colon), 3 mg/kg p.o. daily, 18 d, 3 mg/kg): 83%
inhibition rate of CD31‐positive microvessels (microvessel density) ([20]; 0.75 mg/kg oral daily): 48.9%
inhibition rate of CD31‐positive microvessels (microvessel density) ([20]; 3 mg/kg oral daily): 91.2%
inhibition rate of CD31‐positive microvessels (microvessel density) ([20]; […] oral daily): 76.3%
circulation time in clinical trials [21]: long circulation time
toxicity in clinical trials [21]: manageable toxicity

SMILES: CNC(=O)c1cc(Oc2ccc(NC(=O)Nc3ccc(Cl)c(C(F)(F)F)c3)cc2)ccn1 [Sorafenib]
IC50 [13]: 195 nM

SMILES: CCN(CC)CCNC(=O)c1c(C)[nH]c(/C=C2\C(=O)Nc3ccc(F)cc32)c1C [Sunitinib, reference compound]
IC50 [13]: 18.5 nM
inhibition rate of CD31‐positive microvessels (microvessel density) ([20]; 50 mg/kg oral daily): 63.6%
